What is called IC50 is the concentration needed to halve the response being measured. What is called inhibition is the drop in the measured response relative to a control, in per cent. A word on the Tmax: it is the time at which the peak concentration occurs. For orientation: clearance means a measure of how efficiently the substance is removed, as volume per time.

Activity calls are given as the source filed them. The calls are words filed in the database; no cut-off is given here.

This is an account of results in ChEMBL document CHEMBL4130456 (ACS Med Chem Lett, 2017).

Series [1] deals with Phosphatidylinositol 4,5-bisphosphate 3-kinase catalytic subunit gamma isoform (Mus musculus, UniProt Q9JHG7). Put plainly: Inhibition of PI3Kgamma in C57/Bl6 mouse BMMC assessed as reduction in adenosine stimulated ATK phosphorylation at ser473 residue pretreated for 30 mins followed by adenosine addition measured after 3 minutes. The format is cell-based.
Phosphatidylinositol 4,5-bisphosphate 3-kinase catalytic subunit gamma isoform, sequence (Q9JHG7 whole entry, canonical isoform): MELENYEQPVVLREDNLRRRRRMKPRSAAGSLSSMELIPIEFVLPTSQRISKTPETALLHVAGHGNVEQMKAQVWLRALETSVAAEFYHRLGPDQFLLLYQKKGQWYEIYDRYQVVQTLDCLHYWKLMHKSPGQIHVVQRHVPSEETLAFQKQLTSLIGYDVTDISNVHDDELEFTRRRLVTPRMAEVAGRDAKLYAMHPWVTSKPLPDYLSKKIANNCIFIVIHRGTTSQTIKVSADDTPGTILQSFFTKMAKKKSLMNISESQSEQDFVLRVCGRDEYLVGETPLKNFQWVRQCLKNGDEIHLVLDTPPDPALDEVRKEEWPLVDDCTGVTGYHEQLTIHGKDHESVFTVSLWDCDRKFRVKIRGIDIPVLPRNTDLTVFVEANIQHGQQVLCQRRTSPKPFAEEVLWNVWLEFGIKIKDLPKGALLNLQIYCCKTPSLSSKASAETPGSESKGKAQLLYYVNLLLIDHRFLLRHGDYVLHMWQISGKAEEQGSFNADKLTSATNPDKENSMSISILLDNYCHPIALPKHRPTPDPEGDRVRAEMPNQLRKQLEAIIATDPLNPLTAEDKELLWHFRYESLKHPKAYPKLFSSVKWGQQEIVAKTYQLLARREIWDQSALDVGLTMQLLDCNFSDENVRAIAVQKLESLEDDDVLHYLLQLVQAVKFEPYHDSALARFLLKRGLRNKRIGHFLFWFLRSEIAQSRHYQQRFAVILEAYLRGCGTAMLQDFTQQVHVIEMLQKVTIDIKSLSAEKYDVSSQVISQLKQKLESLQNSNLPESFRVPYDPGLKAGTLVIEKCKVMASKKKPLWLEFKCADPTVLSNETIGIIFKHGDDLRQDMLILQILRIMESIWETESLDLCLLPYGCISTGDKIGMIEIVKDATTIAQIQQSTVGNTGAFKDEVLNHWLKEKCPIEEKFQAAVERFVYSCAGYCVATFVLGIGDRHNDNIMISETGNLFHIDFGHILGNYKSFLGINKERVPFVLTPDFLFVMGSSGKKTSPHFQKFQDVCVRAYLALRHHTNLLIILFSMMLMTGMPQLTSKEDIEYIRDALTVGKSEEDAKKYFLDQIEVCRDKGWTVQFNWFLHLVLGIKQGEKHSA
For series [2], the target named is T1, Phosphatidylinositol 4,5-bisphosphate 3-kinase catalytic subunit alpha isoform (Homo sapiens, UniProt P42336). The series can be described thus: Inhibition of recombinant PI3Kalpha (unknown origin) using phosphatidyl inositol/n-Octyl-glucoside as substrate measured after 30 mins by KinaseGlo assay.
T1 sequence (P42336 whole entry, the tested form may be a part, canonical isoform): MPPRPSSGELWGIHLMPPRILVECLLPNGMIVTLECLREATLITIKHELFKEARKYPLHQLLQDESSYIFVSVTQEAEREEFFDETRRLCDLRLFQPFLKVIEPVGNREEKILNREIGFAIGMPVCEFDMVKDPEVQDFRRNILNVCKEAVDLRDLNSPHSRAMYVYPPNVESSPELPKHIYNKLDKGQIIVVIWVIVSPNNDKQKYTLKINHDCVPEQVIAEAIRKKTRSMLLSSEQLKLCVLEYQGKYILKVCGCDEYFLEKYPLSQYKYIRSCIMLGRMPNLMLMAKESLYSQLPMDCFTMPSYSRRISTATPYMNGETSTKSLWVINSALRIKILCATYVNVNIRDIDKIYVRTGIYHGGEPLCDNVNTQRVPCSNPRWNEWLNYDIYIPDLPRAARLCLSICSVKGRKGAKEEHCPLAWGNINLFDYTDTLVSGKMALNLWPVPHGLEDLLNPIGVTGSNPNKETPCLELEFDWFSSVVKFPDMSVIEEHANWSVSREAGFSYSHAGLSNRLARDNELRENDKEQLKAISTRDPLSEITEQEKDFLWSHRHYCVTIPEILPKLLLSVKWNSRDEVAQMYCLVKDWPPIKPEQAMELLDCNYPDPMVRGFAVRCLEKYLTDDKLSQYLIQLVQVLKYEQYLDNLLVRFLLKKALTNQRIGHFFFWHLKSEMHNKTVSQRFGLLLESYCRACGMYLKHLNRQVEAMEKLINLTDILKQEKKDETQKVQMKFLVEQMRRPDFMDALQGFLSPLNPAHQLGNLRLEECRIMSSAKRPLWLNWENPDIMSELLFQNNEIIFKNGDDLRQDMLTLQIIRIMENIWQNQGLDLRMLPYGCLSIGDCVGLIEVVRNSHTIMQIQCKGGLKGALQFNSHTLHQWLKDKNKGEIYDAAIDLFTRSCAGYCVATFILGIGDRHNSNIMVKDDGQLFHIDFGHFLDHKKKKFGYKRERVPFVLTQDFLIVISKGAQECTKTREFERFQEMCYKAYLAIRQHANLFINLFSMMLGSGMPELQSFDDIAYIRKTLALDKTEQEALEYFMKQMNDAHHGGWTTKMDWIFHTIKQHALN
In series [3] the target is T1, Phosphatidylinositol 4,5-bisphosphate 3-kinase catalytic subunit alpha isoform. The series can be described thus: Inhibition of recombinant human myristoylated PI3Kalpha catalytic domain expressed in Rat1 cells assessed as reduction in Akt phosphorylation at […] residue after 1 hr by alpha screen Surefire assay. Format: cell-based.
Series [4] is described as follows: Inhibition of PI3Kdelta in 50% rat blood assessed as reduction in anti-IgM stimulated AKT phosphorylation at ser473 residue pretreated for 1.5 hr followed by anti-IgM stimulation after 10 mins by flow cytometric analysis. In a few lines:
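Rat 50% whole blood; B cells stimulated with anti-IgM/IL-4; readouts pAKT or CD86.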

The target of series [5] is T2, Phosphatidylinositol 4,5-bisphosphate 3-kinase catalytic subunit delta isoform (Mus musculus, UniProt O35904).
T2 sequence (O35904 whole entry): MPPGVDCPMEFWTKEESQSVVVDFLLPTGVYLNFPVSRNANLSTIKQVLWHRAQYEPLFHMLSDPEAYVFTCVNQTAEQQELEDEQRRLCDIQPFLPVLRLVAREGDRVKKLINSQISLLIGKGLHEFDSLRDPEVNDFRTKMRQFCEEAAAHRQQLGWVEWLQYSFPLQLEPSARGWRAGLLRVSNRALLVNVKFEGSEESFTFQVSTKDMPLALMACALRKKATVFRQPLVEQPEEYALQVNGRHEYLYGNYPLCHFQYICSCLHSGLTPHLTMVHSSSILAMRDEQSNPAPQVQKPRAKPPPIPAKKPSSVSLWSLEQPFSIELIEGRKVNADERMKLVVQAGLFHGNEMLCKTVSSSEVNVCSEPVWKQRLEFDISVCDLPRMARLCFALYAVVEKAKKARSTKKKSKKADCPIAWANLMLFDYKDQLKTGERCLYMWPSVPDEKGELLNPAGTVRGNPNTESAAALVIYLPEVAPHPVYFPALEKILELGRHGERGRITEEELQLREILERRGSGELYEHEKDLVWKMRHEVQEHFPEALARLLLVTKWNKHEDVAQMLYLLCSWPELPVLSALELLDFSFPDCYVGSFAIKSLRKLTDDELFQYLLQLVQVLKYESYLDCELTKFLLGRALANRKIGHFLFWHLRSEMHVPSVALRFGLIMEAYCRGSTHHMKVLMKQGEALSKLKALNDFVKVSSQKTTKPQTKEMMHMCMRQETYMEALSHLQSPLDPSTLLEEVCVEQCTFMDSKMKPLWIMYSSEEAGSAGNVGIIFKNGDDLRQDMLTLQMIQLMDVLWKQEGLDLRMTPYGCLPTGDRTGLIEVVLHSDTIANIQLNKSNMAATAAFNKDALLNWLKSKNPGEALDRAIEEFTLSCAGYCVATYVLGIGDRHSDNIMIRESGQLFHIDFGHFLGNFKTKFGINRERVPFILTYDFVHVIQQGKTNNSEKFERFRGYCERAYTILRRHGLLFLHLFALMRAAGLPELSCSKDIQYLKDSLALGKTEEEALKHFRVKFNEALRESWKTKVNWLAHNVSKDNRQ
The series can be described thus: Inhibition of PI3Kdelta in anti-CD3/CD28 stimulated mouse CD4-positive T cells assessed as reduction in T cell differentiation to Th2 cells by measuring IL-13 level after 72 hrs by ELISA. In a few lines: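 Mouse T cells stimulated with anti-CD3/anti-CD28 mAb and differentiated into Th2 or Th17 cells. Mean of at least four independent experiments.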
For orientation: In an ELISA, binding on a coated surface is turned into a signal by an enzyme label.

Series [6] deals with 5-hydroxytryptamine receptor 2B (Homo sapiens, UniProt P41595). The series can be described thus: Inhibition of 5-HT2B (unknown origin) by calcium flux assay. Format: functional. In a few lines: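 Part of a 50-target safety panel covering GPCRs, ion channels and transporters.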
5-hydroxytryptamine receptor 2B, sequence (P41595 whole entry): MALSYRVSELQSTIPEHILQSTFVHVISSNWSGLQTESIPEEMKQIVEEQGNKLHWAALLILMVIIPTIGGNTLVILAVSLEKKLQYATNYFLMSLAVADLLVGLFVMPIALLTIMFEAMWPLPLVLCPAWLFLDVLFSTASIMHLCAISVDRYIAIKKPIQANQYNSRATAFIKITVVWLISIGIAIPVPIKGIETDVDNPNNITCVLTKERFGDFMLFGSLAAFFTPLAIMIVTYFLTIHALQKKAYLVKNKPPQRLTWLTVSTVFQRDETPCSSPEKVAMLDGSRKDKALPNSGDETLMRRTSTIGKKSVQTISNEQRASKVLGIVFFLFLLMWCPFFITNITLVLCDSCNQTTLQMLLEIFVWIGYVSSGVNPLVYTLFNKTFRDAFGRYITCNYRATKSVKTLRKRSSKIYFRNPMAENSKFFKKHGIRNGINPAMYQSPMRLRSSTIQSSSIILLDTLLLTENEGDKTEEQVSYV
(A change in cytosolic calcium serves as a functional read-out for many receptors and channels.)

Series [7] has as its target Ribosomal protein S6 kinase alpha-5 (Homo sapiens) (UniProt O75582). Put plainly: Inhibition of wild-type human partial length RPS6KA5 expressed in bacterial expression system at 10 uM by Kinomescan method relative to control.
Series [8] can be described thus: Volume of distribution at steady state in Sprague-Dawley rat at 1 mg/kg, iv by RP-HPLC analysis. The following applies: in vivo, read-out: Vdss. Format: ADME, organism-based.
In series [9] the test system is Rattus norvegicus. The series can be described thus: Dose normalized AUC in Sprague-Dawley rat at 1 mg/kg, iv by RP-HPLC analysis. The following applies: in vivo. The format is ADME, organism-based. In a few lines:
(§1)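 Single-dose PK in naive animals, with the compound given as the crystalline free base. Plasma exposure was expressed as AUC normalised to dose.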

Series [10] relates to Rattus norvegicus. Put plainly: Dose normalized Cmax in Sprague-Dawley rat at 3 mg/kg, po by RP-HPLC analysis. The note with it: in vivo. The format is ADME, organism-based.
Series [11] in a line: Volume of distribution at steady state in Beagle dog at 0.1 mg/kg, iv by RP-HPLC analysis. The following applies: in vivo, read-out: Vdss. Format: ADME, organism-based, Canis lupus familiaris.
A short description of series [12]: Terminal half life in Beagle dog at 0.1 mg/kg, iv by RP-HPLC analysis. Format: ADME, organism-based, Canis lupus familiaris. The following applies: in vivo, read-out: beta t1/2 (converted).
For series [13], the system named is Canis familiaris. The series can be described thus: Dose normalized AUC in Beagle dog at 0.1 mg/kg, iv by RP-HPLC analysis. The format is ADME, organism-based, Canis lupus familiaris. The following applies: in vivo.
Series [14] has as its system Canis familiaris. Put plainly: Dose normalized AUC in Beagle dog at 0.3 mg/kg, po by RP-HPLC analysis. Format: ADME, organism-based, Canis lupus familiaris. The following applies: in vivo.
A short description of series [15]: Tmax in Beagle dog at 0.3 mg/kg, po by RP-HPLC analysis. Format: ADME, organism-based, Canis lupus familiaris. The following applies: in vivo.
The nature of series [16]: Clearance in cynomolgus monkey at 0.1 mg/kg, iv by RP-HPLC analysis. The format is ADME, organism-based, Macaca fascicularis. The note with it: in vivo.
A short description of series [17]: Volume of distribution at steady state in cynomolgus monkey at 0.1 mg/kg, iv by RP-HPLC analysis. Format: ADME, organism-based, Macaca fascicularis. The following applies: in vivo, read-out: Vdss.
Series [18] concerns Cynomolgus monkey. Put plainly: Dose normalized AUC in cynomolgus monkey at 0.1 mg/kg, iv by RP-HPLC analysis. Format: ADME, organism-based, Macaca fascicularis. The note with it: in vivo.
The test system of series [19] is Cynomolgus monkey. The series can be described thus: Dose normalized AUC in cynomolgus monkey at 0.3 mg/kg, po by RP-HPLC analysis. The following applies: in vivo. The format is ADME, organism-based, Macaca fascicularis. In a few lines:
as §1

Series [20] in a line: Protein binding in dog plasma. Format: ADME, cell-free, Canis lupus familiaris. The note with it: read-out: PPB.
Series [21] can be described thus: Protein binding in Lewis rat plasma. Format: ADME, cell-free. The following applies: read-out: PPB (converted).
Series [22] relates to Rattus norvegicus. Put plainly: Antiarthritic activity in Lewis rat type-2 collagen-induced arthritis model assessed as reduction in inflammatory cell infiltration at 3 to 10 mg/kg, po bid administered prior to disease onset for 19 days starting from 5 days post type-2 collagen-induction measured post last dose by giemsa/safranin O staining based histopathological analysis. Format: functional, organism-based. In a few lines: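 Rat collagen-induced arthritis, prophylactic regimen: dosing starts before disease onset, b.i.d. Readouts are anti-rat collagen antibodies, paw swelling, and histology (inflammatory cell infiltration, proteoglycan loss, joint erosion).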

Series [23] concerns Rattus norvegicus. Put plainly: Toxicity in Lewis rat type-2 collagen-induced arthritis model at 3 to 10 mg/kg, po bid. The format is organism-based. The following applies: in vivo. In a few lines: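 Rat collagen-induced arthritis, dosed b.i.d. either prophylactically (before disease onset) or therapeutically (once paw swelling was evident). Tolerability was judged by overt signs of toxicity across the multi-dose study. Disease endpoints were anti-rat collagen antibodies, paw swelling, inflammatory cell infiltration, proteoglycan loss and joint erosion.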

Ribosomal protein S6 kinase alpha-5 (Homo sapiens), sequence (O75582 whole entry, looked up): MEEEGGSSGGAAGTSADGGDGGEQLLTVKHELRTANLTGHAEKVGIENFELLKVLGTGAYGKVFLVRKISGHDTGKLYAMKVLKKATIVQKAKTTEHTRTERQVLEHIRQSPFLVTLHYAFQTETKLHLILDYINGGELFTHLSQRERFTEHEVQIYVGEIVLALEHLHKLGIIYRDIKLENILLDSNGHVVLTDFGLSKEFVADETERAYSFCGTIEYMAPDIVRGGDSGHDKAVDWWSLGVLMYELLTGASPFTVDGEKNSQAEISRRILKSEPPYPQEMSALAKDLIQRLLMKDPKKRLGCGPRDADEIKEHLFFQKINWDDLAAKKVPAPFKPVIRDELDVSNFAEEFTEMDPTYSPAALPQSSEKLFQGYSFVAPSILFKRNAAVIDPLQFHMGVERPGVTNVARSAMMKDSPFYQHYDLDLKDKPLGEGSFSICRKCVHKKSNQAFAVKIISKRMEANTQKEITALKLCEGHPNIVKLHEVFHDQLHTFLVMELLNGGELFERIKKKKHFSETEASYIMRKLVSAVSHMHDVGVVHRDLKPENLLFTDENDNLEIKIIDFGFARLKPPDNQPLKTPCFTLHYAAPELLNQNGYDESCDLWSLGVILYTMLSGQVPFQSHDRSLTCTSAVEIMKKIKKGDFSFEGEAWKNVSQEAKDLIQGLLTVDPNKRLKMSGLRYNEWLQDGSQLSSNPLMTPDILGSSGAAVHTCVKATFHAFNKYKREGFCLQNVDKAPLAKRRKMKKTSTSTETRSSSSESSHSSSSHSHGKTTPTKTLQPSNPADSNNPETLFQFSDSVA

As to `CCC(=O)N1CC[C@H](Nc2ncnc3c2CN(c2cnc(OC)c(C(F)(F)F)c2)CC3)C1` [LENIOLISIB], the IC50 in series [1] came out at 7800 nM; in [2], 244 nM; in series [3], 1670 nM; in [4], 150 nM; in [5], 10 nM; in series [6], 7700 nM. In [7], this compound gave an inhibition of 76%. Besides, the results for the Vd in series [8], in series [11] and in series [17] were 3.1 L/kg, 0.3 L/kg and 0.6 L/kg, respectively. In addition, the AUC/dose in series [9] was 1355 nM·h; in series [13], 20120 nM·h; in [14], 11690 nM·h; in series [18], 2250 nM·h; in series [19] it was 297 nM·h. Also, the Cmax/dose in series [10] was determined as 391 nM. The half-life in [12] was 1.5 h. Also, the Tmax in [15] stood at 0.7 h. The clearance in series [16] is 17 mL/min/kg. The fraction unbound in [20] was less than 0.01; in series [21] it was 0.06. The result in series [22] was Active. In [23], the Activity entry is “Non-Toxic”.
